In article PMC3190670 (ChemMedChem, 2011):

System: Bovine brain tubulin
Assay: turbidimetric tubulin assembly
Format: biochemical, Bos taurus
Details: read-out: IC50 ± SD [μM]^[a]; 10 μM tubulin, glutamate buffer, GTP, 30°C, 20 min
Outline: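 Purified bovine brain tubulin was preincubated with varying test-compound concentrations in glutamate buffer at 30°C, then cooled to 0°C. GTP was added, and mixtures went into 0°C cuvettes and were warmed to 30°C. Assembly was followed turbidimetrically in a recording spectrophotometer. IC50 was the concentration that cut the extent of assembly by 50% after 20 min.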

Row | Compound | IC50 [µM]
1 | COc1cc(C(=O)c2cc3cc(N)cc(OC)c3o2)cc(OC)c1OC [3i, (5-Amino-7-methoxybenzo[b]furan-2-yl)(3,4,5-trimethoxyphenyl)methanone] | 3.1 ± 0.2
3 | COc1cc2oc(C(=O)c3cc(OC)c(OC)c(OC)c3)cc2cc1N [3g, (5-Amino-6-methoxybenzo[b]furan-2-yl)(3,4,5-trimethoxyphenyl)methanone] | 1.4 ± 0.01
4 | C=C(Br)C(=O)Nc1cccc2oc(C(=O)c3cc(OC)c(OC)c(OC)c3)cc12 [4a, 2-Bromo-N-[2-(3,4,5-trimethoxybenzoyl)-1-benzo[b]furan-4-yl]acrylamide] | > 40
5 | COc1cc2oc(C(=O)c3cc(OC)c(OC)c(OC)c3)c(C)c2cc1N [3h, (5-Amino-3-methyl-6-methoxybenzo[b]furan-2-yl)(3,4,5-trimethoxyphenyl)methanone] | 0.56 ± 0.08
6 | COc1cc(C(=O)c2oc3c(OC)cc(N)cc3c2C)cc(OC)c1OC [3j, (5-Amino-3-methyl-7-methoxybenzo[b]furan-2-yl)(3,4,5-trimethoxyphenyl)methanone] | 1.6 ± 0.1
